The target in test [1] is T1, Muscarinic acetylcholine receptor (Rattus norvegicus) (UniProt P08482+P08483+P08485+P08911+P10980). Particulars: 1 uM.
Test [2] concerns the target T1, Muscarinic acetylcholine receptor (Rattus norvegicus). Particulars: 10 uM.
For test [3], the target named is T2, Muscarinic acetylcholine receptor M1 (Homo sapiens, UniProt P11229).
T2 sequence (P11229 whole entry): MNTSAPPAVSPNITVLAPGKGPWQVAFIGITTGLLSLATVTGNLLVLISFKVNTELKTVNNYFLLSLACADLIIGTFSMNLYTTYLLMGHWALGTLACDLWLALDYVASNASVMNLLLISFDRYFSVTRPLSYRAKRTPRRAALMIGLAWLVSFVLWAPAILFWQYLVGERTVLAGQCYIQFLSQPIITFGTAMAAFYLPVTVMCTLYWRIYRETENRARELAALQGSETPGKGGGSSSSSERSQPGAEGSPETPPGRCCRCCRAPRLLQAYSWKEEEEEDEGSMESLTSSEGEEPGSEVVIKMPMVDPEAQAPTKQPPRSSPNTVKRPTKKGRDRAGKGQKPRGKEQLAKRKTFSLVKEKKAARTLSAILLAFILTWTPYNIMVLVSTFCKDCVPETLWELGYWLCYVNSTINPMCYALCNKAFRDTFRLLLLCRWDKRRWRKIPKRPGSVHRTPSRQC
Kind of test: Displacement of [3H]NMS from human M1 AChR expressed in CHO cell membranes after 1 to 2 hrs by liquid scintillation spectrometry method. The class given is cell-based. On the technique in general: Loss of bound radioactivity is the signal in a displacement assay; it reports binding, not function.

Test [4] has as its target T3, Muscarinic acetylcholine receptor M2 (Homo sapiens, UniProt P08172).
T3 sequence (P08172 whole entry): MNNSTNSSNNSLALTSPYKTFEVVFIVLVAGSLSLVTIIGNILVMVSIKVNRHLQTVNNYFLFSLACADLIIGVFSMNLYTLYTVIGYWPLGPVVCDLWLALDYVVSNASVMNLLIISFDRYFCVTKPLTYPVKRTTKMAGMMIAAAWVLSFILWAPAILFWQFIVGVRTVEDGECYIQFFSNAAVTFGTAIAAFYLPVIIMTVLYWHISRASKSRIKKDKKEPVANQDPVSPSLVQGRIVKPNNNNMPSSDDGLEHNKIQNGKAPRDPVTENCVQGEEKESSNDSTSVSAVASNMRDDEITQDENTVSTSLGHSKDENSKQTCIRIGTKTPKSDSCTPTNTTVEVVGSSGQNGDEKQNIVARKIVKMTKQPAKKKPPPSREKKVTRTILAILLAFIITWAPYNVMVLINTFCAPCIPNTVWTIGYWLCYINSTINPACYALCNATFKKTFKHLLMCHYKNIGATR
Kind of test: Displacement of [3H]NMS from human M2 AChR expressed in CHO cell membranes after 1 to 2 hrs by liquid scintillation spectrometry method. An outline of the steps:
(§1)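 CHO membranes expressing the human subtype (20 µg protein/well) with 0.3 nM [3H]NMS and analog (1 nM–100 µM) in 50 mM Tris-HCl pH 7.4, 2 h at 25 °C. […] Filtered on GF/B, washed, counted by scintillation. IC50 taken from curves to give Ki; three independent experiments in duplicate.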

Test [5] deals with T4, Muscarinic acetylcholine receptor M2 (Homo sapiens) (UniProt P08172).
T4 sequence (whole entry): T3 sequence (P08172 whole entry)
Kind of test: Displacement of [3H]NMS from human M2 AChR expressed in CHO cell membranes at 100 uM after 1 to 2 hrs by liquid scintillation spectrometry method relative to control. The procedure, abridged: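 CHO membranes expressing the human subtype (20 µg protein/well) with 0.3 nM [3H]NMS and analog (1 nM–100 µM) in 50 mM Tris-HCl pH 7.4, 2 h at 25 °C. Filtered on GF/B, washed, counted by scintillation. IC50 taken from curves to give Ki; three independent experiments in duplicate.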

For test [6], the target named is T5, Muscarinic acetylcholine receptor M3 (Homo sapiens, UniProt P20309). Kind of test: Displacement of [3H]NMS from human M3 AChR expressed in CHO cell membranes after 1 to 2 hrs by liquid scintillation spectrometry method. The class given is cell-based.
Target sequence in this assay (P20309 whole entry): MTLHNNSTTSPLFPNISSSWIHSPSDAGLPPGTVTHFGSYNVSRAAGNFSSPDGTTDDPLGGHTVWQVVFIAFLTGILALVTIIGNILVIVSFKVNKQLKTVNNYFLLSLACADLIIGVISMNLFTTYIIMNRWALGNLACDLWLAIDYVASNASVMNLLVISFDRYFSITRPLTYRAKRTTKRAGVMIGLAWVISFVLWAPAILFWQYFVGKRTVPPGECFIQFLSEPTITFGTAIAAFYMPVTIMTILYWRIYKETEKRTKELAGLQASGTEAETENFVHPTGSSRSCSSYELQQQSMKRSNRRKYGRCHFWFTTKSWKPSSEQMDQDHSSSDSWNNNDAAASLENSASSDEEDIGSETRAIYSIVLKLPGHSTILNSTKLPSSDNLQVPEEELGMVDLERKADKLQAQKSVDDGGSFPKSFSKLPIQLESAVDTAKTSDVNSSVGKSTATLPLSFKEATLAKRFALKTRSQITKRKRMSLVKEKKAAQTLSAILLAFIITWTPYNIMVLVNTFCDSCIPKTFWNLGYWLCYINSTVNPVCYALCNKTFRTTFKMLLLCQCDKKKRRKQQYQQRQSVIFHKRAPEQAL
In test [7] the target is T6, Muscarinic acetylcholine receptor M5 (Homo sapiens, UniProt P08912).
T6 sequence (P08912 whole entry): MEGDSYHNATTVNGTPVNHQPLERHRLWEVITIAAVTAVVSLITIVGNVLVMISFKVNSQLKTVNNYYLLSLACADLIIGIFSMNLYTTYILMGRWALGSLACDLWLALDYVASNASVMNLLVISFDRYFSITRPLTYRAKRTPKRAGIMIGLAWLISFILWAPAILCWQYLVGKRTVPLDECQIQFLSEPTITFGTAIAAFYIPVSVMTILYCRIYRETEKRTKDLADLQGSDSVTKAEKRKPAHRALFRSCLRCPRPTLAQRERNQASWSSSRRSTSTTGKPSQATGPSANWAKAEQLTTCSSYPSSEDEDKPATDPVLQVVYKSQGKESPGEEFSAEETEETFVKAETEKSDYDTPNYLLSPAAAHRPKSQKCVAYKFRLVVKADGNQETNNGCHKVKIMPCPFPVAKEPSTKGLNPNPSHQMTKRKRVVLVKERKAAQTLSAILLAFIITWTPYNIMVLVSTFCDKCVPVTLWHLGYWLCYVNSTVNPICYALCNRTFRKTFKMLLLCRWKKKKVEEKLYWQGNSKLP
Kind of test: Displacement of [3H]NMS from human M5 AChR expressed in CHO cell membranes after 1 to 2 hrs by liquid scintillation spectrometry method. The procedure, abridged:
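CHO membranes expressing human M5 (10 µg protein/well) with 0.3 nM [3H]NMS and analog (1 nM–100 µM) in 50 mM Tris-HCl pH 7.4, 2 h at 25 °C. Filtered on GF/B, counted by scintillation. IC50 converted to Ki; three independent experiments in duplicate.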

Test [8] deals with T7, Muscarinic acetylcholine receptor M5 (Homo sapiens) (UniProt P08912).
T7 sequence (whole entry): T6 sequence (P08912 whole entry)
Kind of test: Displacement of [3H]NMS from human M5 AChR expressed in CHO cell membranes at 100 uM after 1 to 2 hrs by liquid scintillation spectrometry method relative to control. An outline of the steps:
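CHO membranes expressing human M5 (10 µg protein/well) with 0.3 nM [3H]NMS and analog (1 nM–100 µM) in 50 mM Tris-HCl pH 7.4, 2 h at 25 °C. […] Filtered on GF/B, counted by scintillation. IC50 converted to Ki; three independent experiments in duplicate.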

For test [9], the species on record is Homo sapiens. Kind of test: Selectivity ratio of Ki for displacement of [3H]NMS from human M1 AChR expressed in CHO cell membranes to Ki for displacement of [3H]NMS from human M5 AChR expressed in CHO cell membranes.
For test [10], the species on record is Homo sapiens. Kind of test: Selectivity ratio of Ki for displacement of [3H]NMS from human M2 AChR expressed in CHO cell membranes to Ki for displacement of [3H]NMS from human M3 AChR expressed in CHO cell membranes.
Test [11] has as its target T8, Muscarinic acetylcholine receptor M1 (Homo sapiens) (UniProt P11229).
T8 sequence (whole entry): T2 sequence (P11229 whole entry)
Particulars: CHO, at 100 µM.

Test [12] addresses T5, Muscarinic acetylcholine receptor M3. Particulars: CHO, at 100 µM.
Target sequence in this assay (P20309 whole entry, looked up): as the sequence (P20309 whole entry) above
For test [13], the target named is T9, Muscarinic acetylcholine receptor M4 (Homo sapiens, UniProt P08173).
T9 sequence (P08173 whole entry): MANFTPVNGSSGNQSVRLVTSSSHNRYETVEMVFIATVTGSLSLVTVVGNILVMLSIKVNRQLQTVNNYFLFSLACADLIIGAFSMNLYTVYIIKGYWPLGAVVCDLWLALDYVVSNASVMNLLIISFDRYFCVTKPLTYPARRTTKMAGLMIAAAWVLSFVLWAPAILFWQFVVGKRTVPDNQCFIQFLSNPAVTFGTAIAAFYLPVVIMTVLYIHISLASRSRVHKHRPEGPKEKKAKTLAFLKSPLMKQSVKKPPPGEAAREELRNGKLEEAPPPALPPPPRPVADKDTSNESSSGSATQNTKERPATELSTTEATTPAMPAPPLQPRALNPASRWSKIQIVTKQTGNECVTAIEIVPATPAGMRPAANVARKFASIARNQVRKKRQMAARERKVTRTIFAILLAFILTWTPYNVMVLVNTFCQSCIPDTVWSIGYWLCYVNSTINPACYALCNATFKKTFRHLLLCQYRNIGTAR
Kind of test: Displacement of [3H]NMS from human M4 AChR expressed in CHO cell membranes after 1 to 2 hrs by liquid scintillation spectrometry method. The procedure, abridged:
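Human M4-expressing CHO membranes (20 µg protein/well) incubated 2 h at 25 °C with 0.3 nM [3H]NMS and analog (1 nM–100 µM) in 50 mM Tris–HCl pH 7.4. […] Filtered, washed, counted by scintillation. IC50 taken from inhibition curves, Ki from three independent duplicate experiments (mean ± SEM).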

The target in test [14] is T10, Muscarinic acetylcholine receptor M4 (Homo sapiens) (UniProt P08173).
T10 sequence (whole entry): T9 sequence (P08173 whole entry)
Kind of test: Displacement of [3H]NMS from human M4 AChR expressed in CHO cell membranes at 100 uM after 1 to 2 hrs by liquid scintillation spectrometry method relative to control. The procedure, abridged:
as §1

In general, inhibition refers to the drop in the measured response relative to a control, in per cent. High values mean a response far below the control, low ones a response near the control. Take `CN1[C@@H]2C[C@H](OC(=O)[C@H](CO)c3ccccc3)C[C@H]1[C@@H]1O[C@@H]12`: the inhibition in [1] was found to be 51%; in [2] it was 59%.
The term Ki denotes a dissociation constant, usually derived from enzyme kinetics or from competition with a known ligand. Lower therefore signals higher affinity. For the molecule `O=C(OCc1ccc2c(c1)OCO2)N(c1ccccc1)C1CN2CCC1CC2` (centres undefined), the inhibition constant (Ki) in [3] was found to be 30 nM; in [4] it was 30 nM; in test [6], 19 nM; in [7], 40 nM. The Imax came to 99.4% in [5], 99.7% in test [8], 100% in test [11] and 99.9% in test [12]. The results for the Ratio Ki in the test listed under Homo sapiens [9] and in the test listed under Homo sapiens [10] were 0.8 and 1.7, respectively.
For `Cc1ccc(COC(=O)N(c2ccccc2)C2CN3CCC2CC3)cc1F` (centres undefined), the Ki turned out to be 40 nM in test [3], 30 nM in [4], 20 nM in test [6] and 30 nM in test [7]. Moreover, the Imax in test [5] was 99.7%; in test [8] it was 97.4%; in test [11], 100%; in test [12], 99%. Moreover, the Ratio Ki came out at 1.2 in the test listed under Homo sapiens [9] and 1.3 in the test filed under Homo sapiens [10].
Turning to `O=C(OCc1ccccc1)N(c1ccccc1)C1CN2CCC1CC2` (centres undefined), the Ki in [3] amounted to 190 nM; in test [4], 120 nM; in test [6] it was 90 nM; in [7], 150 nM. Further, the Imax in test [5] stood at 99.4%; in [8], 97.2%; in test [11], 99.5%; in test [12] it was 98.6%. The figures for the Ratio Ki in the test filed under Homo sapiens [9] and in the test listed under Homo sapiens [10] were 1.3 and 1.2, respectively.
On to `COc1ccc(CCN(C(=O)OC2CN3CCC2CC3)c2ccccc2)cc1` (racemic), for which the Ki in test [3] was determined as 10 nM; in test [4], 130 nM; in test [6] it was 8 nM; in [7] it was 10 nM; in test [13], 25 nM. Besides, the Imax is 99.7% in [5]; 100% in test [8]; 99.9% in test [14]; 100% in [11]; 99.9% in test [12]. In addition, the figures for the Ratio Ki in the test listed under Homo sapiens [9] and in the test filed under Homo sapiens [10] were 1 and 17.1, respectively.
On to `O=C(OCCCc1ccc(Cl)c(Cl)c1)N(c1ccccc1)C1CN2CCC1CC2` (centres undefined), for which the Ki in [3] stood at 170 nM; in test [4], 300 nM; in [6], 60 nM; in test [7] it was 130 nM. The Imax in test [5] is 99.9%; in [8] it was 99.4%; in test [11], 100%; in [12] it was 100%. The Ratio Ki in the test listed under Homo sapiens [9] came to 1.3; in the test listed under Homo sapiens [10], 4.7.
As for `COc1ccc(CCN(C(=O)OC2CN3CCC2CC3)c2ccccc2)cc1OC` (racemic), the Ki in test [3] stood at 95 nM; in test [4], 350 nM; in test [6], 60 nM; in [7], 65 nM. In addition, the Imax in test [5] worked out at 98.6%; in test [8], 99.8%; in test [11], 100%; in test [12], 99.7%. Also, the Ratio Ki worked out at 1.5 in the test filed under Homo sapiens [9] and 5.7 in the test listed under Homo sapiens [10].
With `O=C(OCc1ccc(Cl)c(Cl)c1)N(c1ccccc1)C1CN2CCC1CC2` (centres undefined), the Ki is 60 nM in test [3], 220 nM in test [4], 70 nM in test [6] and 60 nM in [7]. For the same molecule, the Imax in test [5] stood at 97.5%; in [8], 98.6%; in test [11] it was 100%; in test [12], 95.8%. Also, the Ratio Ki came out at 0.9 in the test filed under Homo sapiens [9] and 3.3 in the test listed under Homo sapiens [10].
Take `COc1ccc(COC(=O)N(c2ccccc2)C2CN3CCC2CC3)cc1F` (centres undefined): the Ki in [3] came to 70 nM; in test [4], 100 nM; in test [6] it was 50 nM; in test [7], 40 nM. Further, the Imax in test [5] was determined as 98.8%; in [8] it was 96.7%; in [11], 99.5%; in test [12], 100%. For the same molecule, the Ratio Ki is 1.5 in the test filed under Homo sapiens [9] and 1.8 in the test listed under Homo sapiens [10].

(Values after ChEMBL document CHEMBL4371071, “Muscarinic agonist, (±)-quinuclidin-3-yl-(4-fluorophenethyl)(phenyl)carbamate: High affinity, but low subtype selectivity for human M1 - M5 muscarinic acetylcholine receptors” (Bioorg Med Chem Lett, 2019).)
